Laboratory results taken from ChEMBL document CHEMBL1909531, “Mitochondrial respiration inhibitors suppress protein translation and hypoxic signaling via the hyperphosphorylation and inactivation of translation initiation factor eIF2α and elongation factor eEF2” (J Nat Prod, 2011).
Active and inactive are the calls of the source. No cut-off for these calls is given here.

What was measured:
[1] = target: Serine/threonine-protein kinase mTOR (Homo sapiens) (UniProt P42345); experiment: Inhibition of mTORC1-mediated rpS6 phosphorylation on Ser 235/236 in human T47D cells at 0.1 to 1 uM after 30 mins by Western blotting; type: cell-based
How it was run: (§1)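 0.8 × 10^6 cells per well exposed for 30 min at 37 °C, 5% CO2, in DMEM/F12 with 5% FBS. Cells washed with cold DPBS and lysed in modified RIPA (pH 7.6) with protease and phosphatase inhibitors. 40 µg protein run on 4–20% SDS-PAGE and blotted. Phospho-site-specific primary antibodies at 1:1,000, HRP anti-rabbit IgG, chemiluminescence on film.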

[2] = target: Serine/threonine-protein kinase mTOR (Homo sapiens) (UniProt P42345); experiment: Inhibition of mTOR-mediated 4E-BP1 phosphorylation on Thr 37/46 in human T47D cells at 0.1 to 1 uM after 30 mins by Western blotting; type: cell-based; how it was run: as §1
T47D [3] = experiment: Antiproliferative activity against human T47D cells assessed as cell viability at 0.01 to 0.1 uM after 72 hrs by SRB assay; type: functional
How it was run: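 T47D cells grown in DMEM/F12 with 10% FBS and penicillin/streptomycin, then exposed for 72 h in a parallel 96-well viability study. Cells fixed in the wells with no aspiration or wash, stained by sulforhodamine B, and read by OD. % inhibition = [1 − (OD treated/OD medium control)] × 100.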

T47D [4] = experiment: Reduction in ATP level in human T47D cells at 0.01 to 0.1 uM after 72 hrs by HPLC-UV analysis; type: functional, cell-based
How it was run: (§2)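 5 × 10^5 cells per well seeded in DMEM/F12 with 10% FBS. After 24 h, half the medium replaced with serum-free DMEM/F12 containing compound. After exposure, cells washed in cold DPBS and extracted with cold 0.4 M perchloric acid, then neutralized with K2CO3. ATP quantified by reversed-phase C18 HPLC-UV using 50 mM potassium phosphate pH 6.0/MeOH at 0.7 mL/min.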

T47D [5] = experiment: Reduction in ATP level in human T47D cells after 48 hrs by HPLC-UV analysis; type: functional, cell-based; how it was run: as §2
T47D [6] = experiment: Reduction in ATP level in human T47D cells after 72 hrs by HPLC-UV analysis; type: functional, cell-based; how it was run: as §2
MDA-MB-231 [7] = experiment: Reduction in ATP level in human MDA-MB-231 cells after 72 hrs by HPLC-UV analysis; type: functional, cell-based; how it was run: as §2
T47D [8] = experiment: Inhibition of cellular respiration in human T47D cells assessed as rate of oxygen consumption at 0.001 to 0.1 uM; type: functional, cell-based
How it was run: (§3)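 Whole-cell oxygen consumption measured with a Clarke-type oxygen electrode during a concentration-response series. Cells in serum-free DMEM/F12 medium at 30 °C.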

[9] = target: Serine/threonine-protein kinase mTOR (Homo sapiens) (UniProt P42345); experiment: Inhibition of mTOR in human T47D cells assessed as eIF2alpha hyperphosphorylation on Ser 51 at 0.1 to 1 uM after 30 mins by Western blotting; type: cell-based; how it was run: as §1
[10] = target: Serine/threonine-protein kinase mTOR (Homo sapiens) (UniProt P42345); experiment: Inhibition of mTOR in human MDA-MB-231 cells assessed as eIF2alpha hyperphosphorylation on Ser 51 at 0.1 to 1 uM after 30 mins by Western blotting; type: cell-based; how it was run: as §1
[11] = target: Serine/threonine-protein kinase mTOR (Homo sapiens) (UniProt P42345); experiment: Inhibition of mTORC1-mediated eIF4E phosphorylation on Ser 209 in human T47D cells at 0.1 to 1 uM after 30 mins by Western blotting; type: cell-based; how it was run: as §1
MDA-MB-231 [12] = experiment: Reduction in ATP level in human MDA-MB-231 cells at 0.01 to 0.1 uM after 48 hrs by HPLC-UV analysis; type: functional, cell-based; how it was run: as §2
[13] = target: Serine/threonine-protein kinase mTOR (Homo sapiens) (UniProt P42345); experiment: Inhibition of mTOR-mediated 4E-BP1 phosphorylation on Thr 37/46 in human MDA-MB-231 cells at 0.1 to 1 uM after 30 mins by Western blotting; type: cell-based; how it was run: as §1
[14] = target: Serine/threonine-protein kinase mTOR (Homo sapiens) (UniProt P42345); experiment: Inhibition of mTOR-mediated eIF4E phosphorylation on Ser 209 in human MDA-MB-231 cells at 0.1 to 1 uM after 30 mins by Western blotting; type: cell-based; how it was run: as §1
[15] = target: Serine/threonine-protein kinase mTOR (Homo sapiens) (UniProt P42345); experiment: Inhibition of mTOR-mediated rpS6 phosphorylation on Ser 235/236 in human MDA-MB-231 cells at 0.1 to 1 uM after 30 mins by Western blotting; type: cell-based; how it was run: as §1
[16] = target: Serine/threonine-protein kinase mTOR (Homo sapiens) (UniProt P42345); experiment: Inhibition of mTOR in human T47D cells assessed as eEF2 hyperphosphorylation on Ser 56 at 0.1 to 1 uM after 30 mins by Western blotting; type: cell-based; how it was run: as §1
[17] = target: Serine/threonine-protein kinase mTOR (Homo sapiens) (UniProt P42345); experiment: Inhibition of mTOR in human MDA-MB-231 cells assessed as eEF2 hyperphosphorylation on Ser 56 at 0.1 to 1 uM after 30 mins by Western blotting; type: cell-based; how it was run: as §1
MDA-MB-231 [18] = experiment: Inhibition of cellular respiration in human MDA-MB-231 cells assessed as rate of oxygen consumption; type: functional, cell-based; how it was run: as §3
[19] = target: T1, Hypoxia inducible factors; HIF-1-alpha, HIF-2-alpha (Homo sapiens, UniProt Q16665+Q99814); experiment: Inhibition of HIF1-mediated induction of VEGF mRNA expression in human T47D cells at 3 uM after 16 hrs by RT-PCR analysis under normoxic condition; type: cell-based
[20] = target: T1, Hypoxia inducible factors; HIF-1-alpha, HIF-2-alpha; experiment: Inhibition of HIF1-mediated induction of Glut-1 mRNA expression in human T47D cells at 3 uM after 16 hrs by RT-PCR analysis under normoxic condition; type: cell-based
[21] = target: T1, Hypoxia inducible factors; HIF-1-alpha, HIF-2-alpha; experiment: Inhibition of HIF1-mediated induction of secreted VEGF protein in hypoxia-stimulated human T47D cells at 3 uM after 16 hrs by ELISA; type: cell-based
[22] = target: T1, Hypoxia inducible factors; HIF-1-alpha, HIF-2-alpha; experiment: Inhibition of HIF1-mediated induction of secreted VEGF protein in human T47D cells at 3 uM after 16 hrs by ELISA under normoxic condition; type: cell-based
[23] = target: T1, Hypoxia inducible factors; HIF-1-alpha, HIF-2-alpha; experiment: Inhibition of HIF1-mediated induction of cellular VEGF protein in hypoxia-stimulated human T47D cells at 0.3 uM after 16 hrs by ELISA; type: cell-based
T47D [24] = experiment: Antiproliferative activity against human T47D cells assessed as cell viability by SRB assay; type: functional, cell-based
How it was run: (§4)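 Cells grown in DMEM/F12 with 10% FBS, penicillin and streptomycin; 96-well viability assay, 2-day or 6-day exposure, with medium (5% FBS) and compound renewed after 3 days in the 6-day study. Read by optical density; % inhibition = [1 − (ODtreated/ODcontrol)] × 100 versus medium control.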

[25] = target: T1, Hypoxia inducible factors; HIF-1-alpha, HIF-2-alpha; experiment: Inhibition of 1, 10-phenanthroline-induced HIF1 activation in human T47D cells after 16 hrs by HRE3-TK-luciferase reporter gene assay; type: cell-based
T47D [26] = experiment: Inhibition of HIF1beta protein accumulation under hypoxic condition in human T47D cells at 3 uM after 4 hrs by Western blot analysis; type: functional, cell-based
T47D [27] = experiment: Ratio of IC50 for 1, 10-phenanthroline-induced HIF1 activation in human T47D cells to IC50 for hypoxia-induced HIF1 activation in human T47D cells; type: cell-based
[28] = target: T1, Hypoxia inducible factors; HIF-1-alpha, HIF-2-alpha; experiment: Inhibition of hypoxia-induced HIF1 activation in human T47D cells after 16 hrs by HRE3-TK-luciferase reporter gene assay; type: cell-based
How it was run: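 T47D cells carrying the pHRE3-TK-Luc reporter, grown in DMEM/F12 with 10% FBS; HIF-1 induced by hypoxia (1% O2). Activity reported as % inhibition of the induced control, calculated as [1 − (treated/control)] × 100.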

MDA-MB-231 [29] = experiment: Antiproliferative activity against human MDA-MB-231 cells assessed as cell viability by SRB assay; type: functional, cell-based; how it was run: as §4
[30] = target: T1, Hypoxia inducible factors; HIF-1-alpha, HIF-2-alpha; experiment: Inhibition of HIF1-mediated induction of VEGF mRNA expression in hypoxia-stimulated human T47D cells at 0.3 to 3 uM after 16 hrs by RT-PCR analysis; type: cell-based
T47D [31] = experiment: Inhibition of 1, 10-phenanthroline-induced HIF1beta protein accumulation in human T47D cells at 3 uM after 4 hrs by Western blot analysis; type: functional, cell-based
[32] = target: T1, Hypoxia inducible factors; HIF-1-alpha, HIF-2-alpha; experiment: Inhibition of HIF1-mediated induction of cellular VEGF protein in human T47D cells at 3 uM after 16 hrs by ELISA under normoxic condition; type: cell-based
[33] = target: T1, Hypoxia inducible factors; HIF-1-alpha, HIF-2-alpha; experiment: Inhibition of HIF1-mediated induction of secreted VEGF protein in hypoxia-stimulated human T47D cells at 0.3 uM after 16 hrs by ELISA; type: cell-based
[34] = target: T1, Hypoxia inducible factors; HIF-1-alpha, HIF-2-alpha; experiment: Inhibition of HIF1-mediated induction of cellular VEGF protein in hypoxia-stimulated human T47D cells at 3 uM after 16 hrs by ELISA; type: cell-based
T47D [35] = experiment: Inhibition of cellular respiration in human T47D cell at 0.03 to 1 uM by oxygen consumption assay; type: functional, cell-based
How it was run: (§5)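 Oxygen consumption of intact T47D cells measured with a Clark-type electrode, in serum-free DMEM/F12 at 30 °C.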

T47D [36] = experiment: Inhibition of HIF1alpha protein accumulation under hypoxic condition in human T47D cells at 3 uM after 4 hrs by Western blot analysis; type: functional, cell-based
T47D [37] = experiment: Inhibition of 1, 10-phenanthroline-induced HIF1alpha protein accumulation in human T47D cells at 3 uM after 4 hrs by Western blot analysis; type: functional, cell-based
[38] = target: T1, Hypoxia inducible factors; HIF-1-alpha, HIF-2-alpha; experiment: Inhibition of HIF1-mediated induction of Glut-1 mRNA expression in hypoxia-stimulated human T47D cells at 0.3 to 3 uM after 16 hrs by RT-PCR analysis; type: cell-based
PC-3 = experiment: Antiproliferative activity against human PC3 cells assessed as cell viability by SRB assay; type: functional, cell-based; how it was run: as §4
T47D [39] = experiment: Inhibition of cellular respiration in human T47D cells at 1 uM by oxygen consumption assay; type: functional; how it was run: as §5

C=C(C)[C@H]1Cc2c(ccc3c2O[C@@H]2COc4cc(OC)c(OC)cc4[C@@H]2C3=O)O1 [ROTENONE]
inhibition [1]: inactive | inhibition [2]: inactive | Activity (T47D [3]): 50% | Activity (T47D [4]): Active | Activity (T47D [5]): Active | Activity (T47D [6]): Dose-dependent effect | Activity (MDA-MB-231 [7]): Dose-dependent effect | inhibition (T47D [8]): Active | inhibition [9]: Active | Activity [10]: Active | inhibition [11]: inactive | Activity (MDA-MB-231 [12]): Active | inhibition [13]: inactive | inhibition [14]: inactive | inhibition [15]: inactive | Activity [16]: Active | Activity [17]: Active | inhibition (MDA-MB-231 [18]): Dose-dependent effect

CC(C)=CC(=O)O[C@@H]1CC[C@]2(C)[C@H]3CC[C@]45C[C@]4(CC[C@@H]5[C@@H]4C[C@H]([C@@H]5OC5(C)C)OC4O)[C@]3(C)[C@H](O)C[C@H]2C1(C)C (stereo not given in full) [SKIMMIAREPIN C]
inhibition [19]: inactive | inhibition [20]: inactive | inhibition [21]: Active | inhibition [22]: inactive | inhibition [23]: Active | Activity (T47D [24]): Active | IC50 [25]: 5600 nM | inhibition (T47D [26]): inactive | Ratio IC50 (T47D [27]): 80 | IC50 [28]: 68 nM | Activity (MDA-MB-231 [29]): inactive | inhibition [30]: Active | inhibition (T47D [31]): inactive | inhibition [32]: inactive | inhibition [33]: Active | inhibition [34]: Active | inhibition (T47D [35]): Dose-dependent effect | inhibition (T47D [36]): Active | inhibition (T47D [37]): inactive | inhibition [38]: Active | Activity (PC-3): Active | inhibition at 1 µM (T47D [39]): 75%
